In ChEMBL document CHEMBL2440017, “Discovery of a potent, selective, and orally bioavailable histamine H3 receptor antagonist SAR110068 for the treatment of sleep-wake disorders” (Bioorg Med Chem Lett, 2013):

Legend:
[1] = system: Mus musculus; assay: Neurologic toxicity in mouse at 10 to 30 mg/kg, po; type: organism-based; set-up: dose 10-30 mg/kg, route oral; details: in vivo
In short: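 Acute oral behavioral safety evaluation in mice. Oral doses were 0, 10 and 30 mg/kg. Behavioral, neurologic and autonomic signs were scored.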

[2] = target: Histamine H3 receptor (Homo sapiens, UniProt Q9Y5N1); assay: Displacement of [3H]N-alpha-methylhistamine from human histamine H3 receptor expressed in CHO cells; type: cell-based
[3] = Inhibition of CYP450 in human hepatocytes at > 100 uM; type: ADME, cell-based, Hepatocyte

Histamine H3 receptor, sequence (Q9Y5N1 whole entry): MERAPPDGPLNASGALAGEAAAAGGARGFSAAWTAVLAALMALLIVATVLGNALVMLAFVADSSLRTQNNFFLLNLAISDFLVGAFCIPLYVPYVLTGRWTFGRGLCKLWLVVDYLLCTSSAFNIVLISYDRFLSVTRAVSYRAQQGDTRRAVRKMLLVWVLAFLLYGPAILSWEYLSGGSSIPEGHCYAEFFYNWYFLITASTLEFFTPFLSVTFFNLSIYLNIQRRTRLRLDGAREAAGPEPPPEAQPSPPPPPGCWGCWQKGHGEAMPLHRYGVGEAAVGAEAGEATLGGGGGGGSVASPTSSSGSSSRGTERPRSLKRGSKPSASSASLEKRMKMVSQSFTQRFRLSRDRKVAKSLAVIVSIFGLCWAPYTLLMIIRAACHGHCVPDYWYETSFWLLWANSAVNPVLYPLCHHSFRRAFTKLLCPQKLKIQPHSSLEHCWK

Ki [2]: 1 nM
inhibition (INH) [3]: Not Active
Compound: Cc1cc(N2CC[C@H](N3CCC[C@@H]3C)C2)ccc1NC(=O)C1CCOCC1
Activity [1]: Non-toxic
